# Reference: PubChem BioAssay
# Unmarked numbers belong to inactive results. Inconclusive results are not listed. Calls of active or inactive are those of the source.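 How the source made its calls, unless noted: active means viability increase at or above a cutoff of the median across tested compounds plus 3 SD (cut at about 8.5% in these data, passing the limit was not always enough); inconclusive means some gains above the cutoff, reason not given; inactive means the rest.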
# Tests used:
# [1] = OD615 S. cerevisiae growth inhibition, permissive medium, pilot counter-assay, permissive growth control for S. cerevisiae lifespan shortening project (AID 705;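 active means growth inhibition above 25% in both replicates, a cutoff set 3 SD above the mean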); settings: OD615, 24 h, at 10 µM, hits give high values
# Method in brief: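 assay system = Saccharomyces cerevisiae strain carrying genetically modified DeaD replicative-lifespan system | medium = SC raffinose/galactose permissive medium | dosing = 10 µM single dose, 0.25% DMSO | schedule = 24 h compound exposure at 30 °C after 4 h pre-growth | measured by = OD at 615 nm | read-out basis = growth inhibition from lowered OD615 after 24 h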
# [2] = Restrictive medium S. cerevisiae growth inhibition, OD615, pilot screen of yeast lifespan reduction project, restrictive growth control (AID 706;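 active means growth inhibition above a set limit, 3 SD over mean compound inhibition, in both replicates, cut at about 43% in these data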;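 further: modified DeaD lifespan yeast strain shifted to restrictive glucose medium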); settings: OD615, 48 h, at 10 µM, hits give high values
# Method in brief: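 Buffer or medium: CSMM-D glucose medium. Material: genetically modified Saccharomyces cerevisiae, DeaD replicative lifespan assay strain. Times: 48 h compound exposure at 30 °C. Measured by: optical density at 615 nm.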
# [3] = viability gain of MRP-1-high H69AR cells under doxorubicin, pilot screen, MRP-1 activator project, CellTiter-Glo, duplicate (AID 807); settings: H69AR viability with doxorubicin, CellTiter-Glo luminescence; at 10 µM; hits give high values;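 further: compound pretreatment 18-22 h then 72 h combined with doxorubicin; 0% = doxorubicin alone and 100% = vehicle without doxorubicin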
# [4] = growth suppression of beta-catenin knockout HCT116, pilot screen, human colon tumor cells (AID 823;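 active means cell viability at or below a set limit in both duplicate runs, the limit being the all-compound median minus 4 SD, cut at about 23% in these data, passing the limit was not always enough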;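 further: 0% = wells killed by 20 µM Hyamine and 100% = untreated DMSO cell wells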); settings: CellTiter-Glo, 60 h, at 10 µM, hits give low values
# [5] = growth suppression of PTEN-deleted HCT116, pilot screen, cell-based, HCT116 clonal line, CellTiter-Glo (AID 824;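 active means viability at or below 27.92% in each of two runs, the all-compound median minus 4 SD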;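 further: 0% = 20 µM Hyamine control and 100% = vehicle cell control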); settings: 60 h, at 10 µM, hits give low values
# [6] = inhibitors of the yeast RAM network, pilot screen, dse1pr::URA3 reporter, 5-FOA selection (AID 869;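 active means inhibition over a set limit, the all-compound mean plus 3 SD, in both replicate runs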;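 further: 0% = DMSO wells with no growth and 100% = 10 µM 1-NA-PP1 with full growth; RAM network block rescues cells from 5-FOA so hits raise OD615 growth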); settings: S. cerevisiae dse1pr::URA3 5-FOA growth, OD615, 2 d; at 10 µM; hits give high values; strain carries analog-sensitive mutant Cbk1 kinase
# [7] = RAM signaling pathway blockade in yeast – S. cerevisiae, Pdr1DBD-CYC8 efflux-inhibited sensitized strain, primary screen (AID 1298;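 active means RAM network inhibition above 8.4% in each of two replicates, 3 SD over the compound average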;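 further: 0% = DMSO untreated cells without growth and 100% = 10 µM 1-NA-PP1 full growth; higher means more yeast growth rescued from 5-FOA killing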); settings: S. cerevisiae cbk1-as DSE1-URA3 strain, 5-FOA growth OD615, 2 d; at 50 µM; hits give high values
SMILES,growth inhibition [1] [%],growth inhibition [2] [%],viability increase [3] [%],viability [4],viability [5],inhibition [6] [%],RAM network inhibition [7] [%]
Cc1cc(C)n(C(=O)CCN2C(=O)c3ccccc3C2=O)n1,-14.3,5.39,2,94.9%,103%,-0.64,-0.15
COC(=O)C(C)Sc1nnc(Cc2cc(=O)[nH]c(=O)[nH]2)n1-c1cc(C)ccc1C (stereo not drawn),-5.62,0.885,-1.25,96%,90.3%,1.77,0.62
CCOc1ccc(N=C2NC(=O)C(CC(=O)O)S2)cc1 (stereo not drawn),-5.86,3,-0.06,104%,101%,2.49,2.45
CCCN(CC1CC1)S(=O)(=O)c1ccc(S(N)(=O)=O)cc1,-8.54,0.87,-1.41,100%,90.3%,0.505,1.48
CC1CCc2nn(CC(=O)NCCC3=CCCCC3)cc2C1 (stereo not drawn),4.45,-4.16,-1.4,101%,94.5%,0.595,0.3
COc1ccc(OCc2nnc3n2N=C(c2ccc(C)cc2)CS3)cc1,-3.36,-2.56,2.3,95.4%,82.1%,1.57,2.58
Cc1ccc2c(c1)c(C)c(C)n2CC(O)CN1CCCCC1C (stereo not drawn),-9.72,-9.14,-4.02,72.2%,79.6%,0.91,2.28
O=C(CCn1c(=S)[nH]c2ccccc2c1=O)N1CCOCC1,-0.255,9.25,0.5,105%,103%,0.715,-0.13
COC(=O)C1(C)Nc2ccccc2C(=O)N1c1ccccc1C (stereo not drawn),-7.67,-8.55,-0.74,104%,102%,2.51,5.2
CCOC(=O)C1CCN(C(=O)CN(c2ccc(OC)cc2)S(=O)(=O)c2c(C)noc2C)CC1,-7.19,-5.5,-2.59,98.5%,96.7%,2.41,3.41
COc1ccccc1NC(=O)C1CCCN(S(=O)(=O)c2cnc[nH]2)C1 (stereo not drawn),1.64,-3.54,-0.26,97%,95.5%,0.53,0.84
O=C(O)c1cccnc1SC1CC(=O)N(c2cccc(C(F)(F)F)c2)C1=O (stereo not drawn),-15.3,-3.59,0.62,103%,101%,1.56,3.58
O=C1CCCC(O)=C1C1C2=C(CCCC2=O)Oc2ccccc21 (stereo not drawn),-12.6,-10.5,-5.35,91.6%,90.1%,2.33,3.55
CCOCCn1c(SCc2ccc(F)cc2)nc2c1c(=O)[nH]c(=O)n2C,-4.31,5.57,-2.04,99%,94.3%,-0.925,-0.32
O=C(CCc1nc2ccccc2[nH]1)NC1CCCCC1,-16.3,-17.4,-0.01,102%,96.9%,1.21,1.28
CCOC(=O)N1CCN(C(=O)C2CCCN(Cc3nc(-c4ccc(Cl)cc4)oc3C)C2)CC1 (stereo not drawn),2.57,-13.2,-4.13,37.9%,46.5%,0.12,3.55
CN(C)CCNc1ncnc2c1cnn2-c1ccc(Cl)cc1,-13.2,-3.57,-7.01,4.33% (active),4.63% (active),1.62,3.07
COc1ccc2c(c1)OC1(C)CC2C(C(=O)c2ccccc2OC)C(=O)N1 (stereo not drawn),-18.1,-9.23,-4.56,80.4%,67%,-0.025,1.48
O=C(NCC1COc2ccccc2O1)C1C2C=CC3(CN(Cc4ccccc4Cl)C(=O)C13)O2 (stereo not drawn),-6.06,-7.88,-1,84.2%,84%,1.02,0
CCN(c1cccc(C)c1)S(=O)(=O)c1cccc2nsnc12,-12.6,-20.3,-3.59,77.1%,88.8%,1.4,4.75
COc1cc(NC(=O)c2ccc(S(=O)(=O)N(C)C)cc2)cc(OC)c1OC,-4.25,-12.5,-2.66,92.9%,94.3%,0.985,3.48
O=C(O)c1ccc(NS(=O)(=O)c2cc(Cl)ccc2Cl)cc1,-13.7,-25.1,-2.13,97.8%,95.3%,1.72,4.43
Cc1ccc(-n2ncc3c(=O)n(CC(=O)NCc4ccco4)cnc32)cc1C,-5.52,-6.3,-5.18,74.4%,56.4%,2.71,1.9
O=C1CCC/C1=c1\s/c(=C\c2cccnc2)c(=O)n1-c1ccccc1,-9.13,-8.32,-5.83,103%,89.6%,0.465,7.11
